The subject of assay [1] is Listeria monocytogenes. As to the kind of experiment: Antimicrobial activity against Listeria monocytogenes after 24 hrs by microbroth dilution method. The note with it: read-out: MIC100. Format: functional. The method, boiled down: (§1)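 Two-fold serial dilutions, six replicates each, inoculated with about 5 × 10^5 CFU/mL in cation-adjusted Mueller-Hinton broth 2. Incubated at 37 °C, 160 rpm, 24 h. OD600 taken at 0 and 24 h; T0 subtracted; % inhibition calculated relative to the bacteria-plus-broth control. MIC is the lowest concentration giving 100% inhibition.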
In general terms: Broth dilution looks for growth in wells or tubes with falling amounts of substance.

Assay [2] deals with Staphylococcus aureus. Put plainly: Induction of degradation of Staphylococcus aureus A170 biofilm at 50 ug/ml assessed as concentration required for complete degradation after 24 hrs by crystal violet staining method relative to control. The assay is classed as functional. Particulars: in the assay text read “after 8 hrs” for “after 24 hrs”.
In assay [3] the test system is Staphylococcus aureus. Put plainly: Antibiofilm activity against Staphylococcus aureus A170 at 25 ug/ml after 24 hrs by crystal violet staining method relative to control. Format: functional, organism-based.
Assay [4] relates to Staphylococcus aureus. Put plainly: Induction of degradation of Staphylococcus aureus A170 biofilm at 30 ug/ml after 24 hrs by crystal violet staining method relative to control. The assay is classed as functional. Particulars: in the assay text read “after 8 hrs” for “after 24 hrs”.
Assay [5] concerns Candida albicans. Put plainly: Antibiofilm activity against Candida albicans SC5314 at 8 to 60 ug/ml after 24 hrs by crystal violet staining method relative to control. The assay is classed as functional, organism-based.
Assay [6] relates to Salmonella typhimurium. Put plainly: Antimicrobial activity against Salmonella typhimurium after 24 hrs by microbroth dilution method. Format: functional, Salmonella enterica subsp. enterica serovar Typhimurium. The note with it: Salmonella enterica, read-out: MIC100. A digest of the protocol: as §1
In assay [7] the test system is Candida albicans. As to the kind of experiment: Induction of degradation of Candida albicans SC5314 biofilm at 20 ug/ml after 24 hrs by XTT assay relative to vehicle-treated control. Format: functional, organism-based. Particulars: in the assay text read “after 8 hrs” for “after 24 hrs”. In general terms: Formazan colour is commonly taken as a measure of viable cells.

For assay [8], the system named is Candida albicans. As to the kind of experiment: Antimicrobial activity against Candida albicans SC5314 after 24 hrs by microbroth dilution method. Format: functional. Particulars: SC5314, 24 h, read-out: MIC100. The method, boiled down:
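CLSI broth microdilution in RPMI 1640 (L-glutamine, no glucose or NaHCO3) buffered to pH 7.0 with 0.165 M MOPS. Two-fold serial dilutions inoculated with 2.5 × 10^3 yeast/mL and incubated at 35 °C for 24 h, using three plates. MIC read visually as the lowest concentration giving optically clear wells versus the drug-free control.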

For assay [9], the system named is Staphylococcus aureus. As to the kind of experiment: Antimicrobial activity against Staphylococcus aureus A170 after 24 hrs by microbroth dilution method. Format: functional. The note with it: A170, 24 h, read-out: MIC100. The method, boiled down: as §1
In assay [10] the test system is Pseudomonas aeruginosa. As to the kind of experiment: Antimicrobial activity against Pseudomonas aeruginosa ATCC 27853 after 24 hrs by microbroth dilution method. Particulars: ATCC 27853, 24 h, read-out: MIC100. The assay is classed as functional. The method, boiled down:
as §1

Assay [11] relates to Staphylococcus aureus. As to the kind of experiment: Antibiofilm activity against Staphylococcus aureus A170 at 30 ug/ml after 24 hrs by crystal violet staining method relative to control. Format: functional, organism-based.
Assay [12] relates to Candida albicans. Put plainly: Antimicrobial activity against Candida albicans SC5314 assessed as inhibition of hyphae formation after 24 hrs by inverted microscopy. The assay is classed as functional, organism-based. A digest of the protocol: (§2)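 Stationary yeast cells at 6 × 10^6 cells/mL in pre-warmed hypha-inducing RPMI 1640 (2.5% fetal calf serum, 20 mM HEPES, 2 mM L-glutamine, 16 mM NaHCO3, pH 7.0). Compound at 1–50 […]. After 24 h at 37 °C, wells examined by inverted microscope for morphology and hyphae formation.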

Assay [13] concerns Candida albicans. As to the kind of experiment: Antimicrobial activity against Candida albicans SC5314 assessed as inhibition of germination at 10 ug/ml after 24 hrs by inverted microscopy. The assay is classed as functional, organism-based. A digest of the protocol: as §2

In brackets after ≈: the same amount, converted by molar mass. Activity calls are given as the source filed them. No cut-off for these calls is given here. Where only a bound is given, the exact number is not on record here.

Consider `CCc1cc(/N=N/c2ccc(O)cc2)ccc1O`, for which the MIC was 50 µg/mL (≈ 206 µM) in assay [1]; more than 60 µg/mL in assay [6]; 30 µg/mL (≈ 124 µM) in assay [8]; 30 µg/mL (≈ 124 µM) in [9]; more than 60 µg/mL in assay [10]. Also, the Activity is 50 µg/mL in assay [2] and more than 60% in [4]. For the same molecule, the result in [3], in [5] and in [7] was Active.
With `C=CCc1cc(/N=N/c2ccc(O)cc2)cc(C)c1O`, the MIC in assay [1] is more than 60 µg/mL; in assay [6], more than 60 µg/mL; in assay [8], 15 µg/mL (≈ 55.9 µM); in assay [9], 25 µg/mL (≈ 93.2 µM); in assay [10], more than 60 µg/mL. The figures for the Activity in assay [2] and in assay [4] were 50 µg/mL and more than 60%, respectively. In addition, the result in assay [3], in assay [5] and in assay [7] was Active.
Turning to `Cc1cc(/N=N/c2ccc(O)cc2)cc(C)c1O`, the MIC in [1] was 25 µg/mL (≈ 103 µM); in [6], more than 60 µg/mL; in [8], 17 µg/mL (≈ 70.2 µM); in [9], 20 µg/mL (≈ 82.5 µM); in [10], more than 60 µg/mL. Further, the Activity was 50 µg/mL in assay [2] and 40% in [4]. Moreover, the outcome in assay [5], in assay [11] and in assay [7] was Active.
Take `C=CCc1cc(/N=N/c2ccc(O)cc2)ccc1O`: the MIC in assay [1] is 25 µg/mL (≈ 98.3 µM); in [6], more than 60 µg/mL; in [8], 20 µg/mL (≈ 78.7 µM); in assay [9], 20 µg/mL (≈ 78.7 µM); in assay [10] it was more than 60 µg/mL. Besides, the values for the Activity in assay [2] and in assay [4] were 50 µg/mL and more than 60%, respectively. Also, the result in assay [3], in [5] and in assay [7] was Active.
With `Oc1ccc(/C=C/c2cc(O)cc(O)c2)cc1` [RESVERATROL], the MIC in [6] is more than 400 µg/mL; in assay [8] it was more than 128 µg/mL; in assay [9], 100 µg/mL (≈ 438 µM); in assay [10], more than 400 µg/mL.
With `CCCc1cc(/N=N/c2ccc(O)cc2)ccc1O`, the inhibition entry in assay [12] is “Dose-dependent effect”. The inhibition entry in [13] is “Active”. In addition, the MIC was 25 µg/mL (≈ 97.5 µM) in [1]; more than 60 µg/mL in assay [6]; 20 µg/mL (≈ 78 µM) in assay [8]; 20 µg/mL (≈ 78 µM) in assay [9]; more than 60 µg/mL in assay [10]. The Activity was 50 µg/mL in assay [2] and more than 60% in assay [4]. The result in assay [3], in assay [5] and in [7] was Active.

(Values after ChEMBL document CHEMBL3108699, “Small azobenzene derivatives active against bacteria and fungi” (2013).)
